The subject of assay [1] is L1210. The assay is described as follows: Antitumor activity against mouse L1210 cells allografted in BDF/1 mouse assessed as tumor weight reduction on day 5 at 400 mg/kg, ip qd treated 24 hrs after tumor implantation relative to control. Details: dose 400 mg/kg. The format is functional, organism-based.
In a further assay the test system is Vaccinia virus. The assay is described as follows: Antiviral activity against Vaccinia virus infected in human KB cells assessed as inhibition of virus-induced cytopathic effect after 72 hrs by microscopically. The following applies: Orthopoxvirus vaccinia. In kind it is functional, organism-based. (Protection from cytopathic effect is a common read-out in antiviral testing.)

The subject of assay [2] is L1210. The assay is described as follows: Antitumor activity against mouse L1210 cells allografted in BDF/1 mouse assessed as mouse survival at 400 mg/kg, ip qd treated 24 hrs after tumor implantation relative to control. Particulars: route intraperitoneal. The format is functional. In outline:
(§1)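 Female BDF1 mice, 6–8 per group, were inoculated ip with 1×10^5 viable L1210 cells. Drug was given ip once daily on days 1–5, starting 24 h after implant, in freshly prepared isotonic sterile saline. Controls received 0.2 mL saline. Read-outs were survivors (cures) and T/C, with survivors excluded from T/C. P values came from the Wilcoxon nonparametric method.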

Assay [3] has as its system L1210. The assay is described as follows: Antitumor activity against mouse L1210 cells allografted in BDF/1 mouse assessed as mouse survival upto 60 days at 400 mg/kg, ip qd treated 24 hrs after tumor implantation relative to control. In kind it is functional, organism-based. Details: dose 400 mg/kg. Put shortly: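 BDF1 female mice, six to eight per group, inoculated ip with 1×10^5 viable L1210 cells. Drug was given ip once daily on days 1-5, starting 24 h after implant, in freshly prepared isotonic sterile saline. Controls received 0.2 mL saline. Read-out was survivors (cures) and T/C excluding survivors. P was derived by the Wilcoxon nonparametric method.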

The subject of assay [4] is Human alphaherpesvirus 1. The assay is described as follows: Antiviral activity against Herpes simplex virus type 1 infected in human KB cells assessed as inhibition of virus-induced cytopathic effect after 72 hrs by microscopically. The format is functional, organism-based. In outline: (§2)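 KB monolayers (18-24 h) were exposed to about 320 CCID50 of virus, with compound added within 15 min. CPE (0-4) and cytotoxicity were scored microscopically after 72 h at 37 °C. Virus rating was the summed (virus control − treated) CPE across drug levels, halved at partially toxic levels. Ratings: 0.5 slight/none, 0.5-0.9 moderate, 1.0 marked.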

For another assay, the system named is Suid alphaherpesvirus 1. The assay is described as follows: Antiviral activity against Pseudorabies virus infected in human KB cells assessed as inhibition of virus-induced cytopathic effect after 72 hrs by microscopically. The format is functional, organism-based.
Assay [5] relates to KB. The assay is described as follows: Antiviral activity against Myxoma virus infected in human KB cells assessed as inhibition of virus-induced cytopathic effect after 72 hrs by microscopically. In kind it is functional, cell-based. In outline: as §2
Assay [6] concerns Human alphaherpesvirus 1. The assay is described as follows: Antiviral activity against Herpes simplex virus type 1 infected in Swiss albino mouse assessed as increase in mouse survival at 0.033 mg/kg, ic single dose after 6 hrs of infection relative to control. In kind it is functional. Particulars: Human alphaherpesvirus 1, 6 h. In outline: (§3)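 Swiss albino mice, six per group, were infected intracerebrally with HSV-1 at about 10 LD50. Six hours later each received a single ic drug injection in Hank's balanced salt solution. Controls received the same volume of Hank's solution alone. Efficacy was the increase in number of survivors versus controls.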

Assay [7] has as its system Human alphaherpesvirus 1. The assay is described as follows: Antiviral activity against Herpes simplex virus type 1 infected in Swiss albino mouse assessed as increase in mouse survival at 0.14 mg/kg, ic single dose after 6 hrs of infection relative to control. In kind it is functional. The following applies: Human alphaherpesvirus 1, 6 h. In outline:
as §3

For assay [8], the system named is L1210. The assay is described as follows: Antitumor activity against mouse L1210 cells allografted DBA/2 mouse assessed as increase in life span. In kind it is functional.
Assay [9] relates to L1210. The assay is described as follows: Antitumor activity against mouse L1210 cells allografted in BDF/1 mouse assessed as mouse survival at 600 mg/kg, ip qd treated 24 hrs after tumor implantation relative to control. The format is functional. Particulars: route intraperitoneal. In outline: as §1
The test system of assay [10] is L1210. The assay is described as follows: Antitumor activity against mouse L1210 cells allografted in BDF/1 mouse assessed as tumor weight reduction on day 5 at 600 mg/kg, ip qd treated 24 hrs after tumor implantation relative to control. On the set-up: dose 600 mg/kg. The format is functional, organism-based.
For assay [11], the system named is L1210. The assay is described as follows: Antitumor activity against mouse L1210 cells allografted in BDF/1 mouse assessed as […] at 600 mg/kg, ip qd treated 24 hrs after tumor implantation relative to control. The format is functional. The following applies: route intraperitoneal. Put shortly:
as §1

Assay [12] concerns KB. The assay is described as follows: Antiviral activity against rhinovirus type 13 infected in human KB cells assessed as inhibition of virus-induced cytopathic effect after 72 hrs by microscopically. The format is functional, cell-based. Particulars: Human rhinovirus A13. Put shortly:
as §2

For assay [13], the system named is L1210. The assay is described as follows: Antitumor activity against mouse L1210 cells allografted in BDF/1 mouse assessed as mouse survival upto 60 days at 600 mg/kg, ip qd treated 24 hrs after tumor implantation relative to control. The format is functional. In outline: as §1
The test system of assay [14] is L1210. The assay is described as follows: Antitumor activity against mouse L1210 cells allografted in BDF/1 mouse assessed as increase in life span at 600 mg/kg, ip qd treated 24 hrs after tumor implantation relative to control. In kind it is functional. The following applies: route intraperitoneal. Put shortly:
as §1

The structures appear in SMILES notation. Activity calls are given as the source filed them. The rule behind the calls is not given here.

Turning to `N=c1ccn([C@@H]2O[C@H](CO)[C@@H](O)[C@@H]2O)c(N)n1`, the inhibition result with L1210 [1], in the assay with Vaccinia virus, in the assay on Human alphaherpesvirus 1 [4], in the assay on Suid alphaherpesvirus 1 and in the assay with KB [5] was “Active” in each case. The Survival with L1210 [2] came out at 60 days. Moreover, in the assay on L1210 [3], the result was Active.

On to `Nc1ccn([C@@H]2O[C@H](CO)[C@@H](O)[C@@H]2O)c(=O)n1` [CYTARABINE], for which, in the assay on Human alphaherpesvirus 1 [6], the survival at 0.033 mg/kg turned out to be 0%. In addition, the inhibition result in the assay on Vaccinia virus, with Human alphaherpesvirus 1 [4], in the assay on Suid alphaherpesvirus 1 and in the assay on KB [5] was “Active” throughout. Moreover, the survival at 0.14 mg/kg in the assay on Human alphaherpesvirus 1 [7] was 40%.

For `N=c1nc2n(cc1F)[C@@H]1O[C@H](CO)[C@@H](O)[C@H]1O2`, the Activity in the assay with L1210 [8] was found to be 80%.

For the compound `N=c1ccn2c(n1)O[C@@H]1[C@H](OP(=O)(O)O)[C@@H](CO)O[C@H]12`, the Survival with L1210 [9] came to 17.5 days. Also, the inhibition result in the assay on L1210 [10], in the assay on Vaccinia virus, in the assay on KB [12], in the assay with Human alphaherpesvirus 1 [4], in the assay with Suid alphaherpesvirus 1 and in the assay with KB [5] was “Active” each time. In addition, in the assay on Human alphaherpesvirus 1 [6], the survival at 0.033 mg/kg amounted to 0%. Besides, the T/C with L1210 [11] is given as 2.07. Moreover, the survival at 0.14 mg/kg in the assay on Human alphaherpesvirus 1 [7] is 40%. Besides, in the assay with L1210 [13], the result was inactive.

Consider `N=c1ccn2c(n1)O[C@@H]1[C@H](O)[C@@H](CO)O[C@H]12`, for which the Survival in the assay on L1210 [9] was found to be 24 days. In addition, the inhibition result with L1210 [10] is “Active”. Besides, the T/C in the assay on L1210 [11] amounted to 2.81. Moreover, the result with L1210 [13] was inactive.

For the compound `N=c1nc2n(cc1F)[C@@H]1O[C@H](CO)[C@@H](OP(=O)(O)O)[C@H]1O2`, the inhibition result with Human alphaherpesvirus 1 [4] was “Active”.

As for `N=c1nc(N)n([C@@H]2O[C@H](CO)[C@@H](OP(=O)(O)O)[C@@H]2O)cc1F`, the inhibition entry with Vaccinia virus, in the assay with Human alphaherpesvirus 1 [4], with Suid alphaherpesvirus 1 and in the assay on KB [5] was “Active” throughout. In addition, the inhibition result with KB [12] was “inactive”.

With `Nc1ccn([C@@H]2O[C@H](CO)[C@@H](OP(=O)(O)O)[C@@H]2O)c(=O)n1`, the inhibition entry in the assay on Vaccinia virus, in the assay with KB [12], with Human alphaherpesvirus 1 [4], with Suid alphaherpesvirus 1 and in the assay with KB [5] was “Active” in each case.

In the case of `N=c1ccn([C@@H]2O[C@H](CO)[C@@H](OP(=O)(O)O)[C@@H]2O)c(N)n1`, the Survival in the assay with L1210 [9] was 22.5 days. Also, the inhibition entry with L1210 [10], in the assay on Vaccinia virus, in the assay with Human alphaherpesvirus 1 [4], with Suid alphaherpesvirus 1 and in the assay on KB [5] was “Active” each time. In the assay with Human alphaherpesvirus 1 [6], the survival at 0.033 mg/kg was 0%. For the same compound, the T/C in the assay with L1210 [11] is recorded as 2.44. The inhibition result in the assay on KB [12] is “inactive”. For the same compound, the Activity in the assay with L1210 [14] turned out to be 144%. In the assay with Human alphaherpesvirus 1 [7], the survival at 0.14 mg/kg was 50%. Moreover, the survival at 600 mg/kg with L1210 [13] (route intraperitoneal) was determined as 33%.

The values above are taken from ChEMBL document CHEMBL3227966, “Synthesis and antitumor and antiviral activities of 1-beta-D-arabinofuranosyl-2-amino-1,4(2H)-iminopyrimidine and its derivatives” (1979).
